Consider 28 compounds from ChEMBL document CHEMBL5661986, “Discovery of the SMYD3 Inhibitor BAY-6035 Using Thermal Shift Assay (TSA)-Based High-Throughput Screening” (SLAS Discov, 2021).

Data set [1] in a line: Lipophilicity, log D of the compound at pH 7.5. Format: physicochemical. The note with it: buffer.
Data set [2] can be described thus: Kinetic solubility of the compound at pH 6.5. Format: physicochemical. The note with it: buffer, read-out: Kinetic_solubility.
In data set [3] the target is T1, Histone-lysine N-methyltransferase SMYD3 (Homo sapiens, UniProt Q9H7B4).
T1 sequence (Q9H7B4 whole entry): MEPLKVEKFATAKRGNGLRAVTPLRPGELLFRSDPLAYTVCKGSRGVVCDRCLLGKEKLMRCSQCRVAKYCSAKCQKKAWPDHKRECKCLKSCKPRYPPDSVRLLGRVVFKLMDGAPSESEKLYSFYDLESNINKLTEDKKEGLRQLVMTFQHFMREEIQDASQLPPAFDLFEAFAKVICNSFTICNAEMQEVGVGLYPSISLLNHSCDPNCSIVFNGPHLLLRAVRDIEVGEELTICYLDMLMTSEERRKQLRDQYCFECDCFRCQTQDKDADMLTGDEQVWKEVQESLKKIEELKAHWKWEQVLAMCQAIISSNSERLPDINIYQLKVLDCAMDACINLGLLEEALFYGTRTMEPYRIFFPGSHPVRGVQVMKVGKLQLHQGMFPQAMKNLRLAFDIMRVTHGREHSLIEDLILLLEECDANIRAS
The data set can be described thus: Binding affinity to recombinant human SMYD3 expressed in Escherichia coli assessed as catalytic inhibition using DYDNPIFEKFGKGGTYPRRYHVSYHGK-Biotin as substrate by scintillation proximity assay.

In data set [4] the target is T2, Histone-lysine N-methyltransferase SMYD3 (Homo sapiens) (UniProt Q9H7B4).
T2 sequence (whole entry): T1 sequence (Q9H7B4 whole entry)
The note with it: dose 120.0 µM.

The target of data set [5] is T2, Histone-lysine N-methyltransferase SMYD3 (Homo sapiens). The data set can be described thus: Binding affinity to recombinant human SMYD3 expressed in Escherichia coli assessed as change in melting temperature at 10 to 200 uM by SYPRO Orange staining based thermal shift assay. Particulars: dose 10-200 µM. A digest of the protocol: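 Full-length untagged SMYD3 (aa 1–428, E. coli, His tag removed by TEV) at 1.5–2.0 µM with 5x SYPRO Orange in 20 mM Tris pH 7.0, 150 mM NaCl, 1.0 mM DTT; compound titration 10–200 µM; 4% DMSO control; melting scanned 25–80 °C at 0.1 °C/s; Tm shift read.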

Data set [6] addresses T3, Histone-lysine N-methyltransferase SMYD1 (Homo sapiens) (UniProt Q8NB12).
T3 sequence (whole entry): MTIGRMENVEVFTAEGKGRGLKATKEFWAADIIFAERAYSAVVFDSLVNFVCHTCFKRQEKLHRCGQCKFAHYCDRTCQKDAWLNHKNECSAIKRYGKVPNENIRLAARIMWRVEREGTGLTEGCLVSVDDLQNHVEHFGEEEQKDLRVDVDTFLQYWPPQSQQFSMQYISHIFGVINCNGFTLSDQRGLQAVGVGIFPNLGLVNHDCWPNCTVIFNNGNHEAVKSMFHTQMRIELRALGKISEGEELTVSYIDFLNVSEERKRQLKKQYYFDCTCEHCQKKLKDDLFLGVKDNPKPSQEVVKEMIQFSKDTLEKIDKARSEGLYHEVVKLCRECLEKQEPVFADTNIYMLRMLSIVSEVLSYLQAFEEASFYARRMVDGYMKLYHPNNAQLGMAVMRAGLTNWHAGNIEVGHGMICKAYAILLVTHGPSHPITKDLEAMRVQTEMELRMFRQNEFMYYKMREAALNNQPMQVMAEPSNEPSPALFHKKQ
The experiment in a line: Binding affinity to recombinant human SMYD1 expressed in Sf9 insect cells assessed as change in melting temperature at 120 uM by SYPRO Orange staining based thermal shift assay. The method in brief:
(§1)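 SMYD1 (aa 2–490) or SMYD2 (aa 2–433), His-tagged from Sf9, Ni-NTA then gel filtration; melt at 1.4 µM protein, 8x SYPRO Orange in 20 mM Tris pH 8.0, 100 mM NaCl, 8.5% glycerol, 1.0 mM DTT; scan 25–80 °C at 0.1 °C/s; 4% DMSO control.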

Data set [7] addresses N-lysine methyltransferase SMYD2 (Homo sapiens) (UniProt Q9NRG4). The data set can be described thus: Binding affinity to recombinant human SMYD2 expressed in Sf9 insect cells assessed as change in melting temperature at 120 uM by SYPRO Orange staining based thermal shift assay. A digest of the protocol:
as §1

Data set [8] in a line: Dissociation constant, pKa of compound. In kind it is physicochemical.
Data set [9] relates to Histone-lysine N-methyltransferase SMYD3 (Homo sapiens), Q9H7B4 [UNDEFINED MUTATION]. The experiment in a line: Inhibition of SMYD3 catalytic inactive mutant co-expressed with HA-tagged MAP3K2 transfected in human HeLa cells assessed as reduction of MAP3K2-K260me3 level upto 10 uM incubated for 20 hrs by Western blotting analysis. Format: cell-based. The method in brief: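 After 4 h, compound or DMSO for 20 h. Lysates immunoblotted for MAP3K2-K260me3 (in-house antibody), HA, SMYD3 and MAP3K2 with infrared secondaries. K260me3 signal normalized to HA; three technical replicates, mean ± SEM, nonlinear fit.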

Molecules are shown by their SMILES. Values after ≈ are worked out from the molar mass of the structure shown. Active and inactive are the calls of the source. The calls are words filed in the database; no cut-off is given here.

Sequence of N-lysine methyltransferase SMYD2 (Homo sapiens) (Q9NRG4 whole entry): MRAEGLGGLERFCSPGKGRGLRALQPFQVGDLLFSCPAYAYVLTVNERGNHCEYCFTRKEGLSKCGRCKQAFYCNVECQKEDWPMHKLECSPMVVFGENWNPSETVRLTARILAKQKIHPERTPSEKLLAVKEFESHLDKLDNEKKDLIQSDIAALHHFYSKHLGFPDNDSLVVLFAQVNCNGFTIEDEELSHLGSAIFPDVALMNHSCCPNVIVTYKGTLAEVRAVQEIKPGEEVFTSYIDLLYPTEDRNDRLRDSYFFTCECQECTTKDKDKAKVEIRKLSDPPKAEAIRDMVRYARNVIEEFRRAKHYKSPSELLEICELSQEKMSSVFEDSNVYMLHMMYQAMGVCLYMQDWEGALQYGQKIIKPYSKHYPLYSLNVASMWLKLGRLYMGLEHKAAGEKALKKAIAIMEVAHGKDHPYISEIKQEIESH

Take `CCN1CCN(C(=O)N2c3ccc(C(=O)NCCC4CC4)cc3NC(=O)C[C@@H]2C)CC1`: the logD in data set [1] came out at 1.7. In data set [2], the solubility kinetic was above 428 µg/mL. Moreover, the IC50 in [3] was determined as 459 nM. The compound further showed a deltaTm in data set [4] of 7.34 K.
On to `CCCNC(=O)c1ccc2c(c1)NC(=O)CC(C)N2C(=O)c1cccs1` (configuration not stated), for which the deltaTm was 0.2 K in [5], -0.2 K in data set [6] and 0 K in data set [7]. Further, in data set [3], the IC50 turned out to be 18000 nM.
Take `C[C@H]1CC(=O)Nc2cc(C(=O)N(C)CCC3CC3)ccc2N1C(=O)N1CC2CC2C1` (some centres not stated): the IC50 in data set [3] came to 2640 nM. In addition, the deltaTm in [4] was found to be 3.9 K.
`C[C@H]1CC(=O)Nc2cc(C(=O)NCCC3CC3)ccc2N1C(=O)N1CCC(N)CC1` gave a logD in data set [1] of 1.4. Moreover, in data set [2], the solubility kinetic worked out at 318 µg/mL (≈ 768 µM).
The compound `CC1CC(=O)Nc2cc(C(=O)NCCC3CC3)ccc2N1C(=O)c1ccccc1` (racemic) came in with a logD in data set [1] of 2.1. The solubility kinetic in data set [2] came to 95.5 µg/mL (≈ 244 µM). Also, in data set [3], the 50% inhibitory concentration (IC50) turned out to be 1970 nM. In addition, the deltaTm in data set [4] stood at 3.9 K.
In [1], `C[C@H]1CC(=O)Nc2cc(C(=O)NCCC3CC3)ccc2N1C(=O)N1CC[C@@H](N)C1.Cl` had a logD of 1.4. Besides, the solubility kinetic in data set [2] is 330 µg/mL. Also, the IC50 in [3] is 832 nM. In data set [4], this compound had a deltaTm of 5.91 K.
For `CCN1CCC(N(C)C(=O)N2c3ccc(C(=O)NCCC4CC4)cc3NC(=O)C[C@@H]2C)CC1` the same measures were 1.5, above 456 µg/mL, 177 nM and 8.2 K.
Consider `CCCCNC(=O)c1ccc2c(c1)NC(=O)CC(C)N2C(=O)CCC1CCCC1` (configuration not stated), for which the deltaTm in data set [5] was 0.4 K; in data set [6], -0.2 K; in data set [7] it was 0.2 K. Besides, the IC50 in data set [3] was found to be 18000 nM.
Take `C[C@H]1CC(=O)Nc2cc(C(=O)NCCC3CC3)ccc2N1C(=O)NC1CCNCC1`: in data set [1], the logD amounted to 1.3. Also, the solubility kinetic in data set [2] came out at 252 µg/mL (≈ 609 µM). In addition, the IC50 in data set [3] is 396 nM. The deltaTm in data set [4] worked out at 6.77 K.
For `C[C@H]1CC(=O)Nc2cc(C(=O)NCCC3CC3)ccc2N1C(=O)N1CCN(CCO)CC1` the same measures were 1.5, 254 µg/mL (≈ 573 µM), 1080 nM and 5.63 K.
`C[C@H]1CC(=O)Nc2cc(C(=O)NCCC3CC3)ccc2N1C(=O)N1CCCNCC1`: in [1], the logD is 1.4. For the same compound, the solubility kinetic in [2] was above 414 µg/mL. Also, in [8], the pKa was 8.8. In addition, in [3], the IC50 was 54.2 nM. The deltaTm in data set [4] is 8.46 K.
`CCCCCNC(=O)c1ccc2c(c1)NC(=O)CC(C)N2C(=O)c1ccccc1F` (configuration not stated): the deltaTm in data set [5] is 0.2 K; in [6], -0.2 K; in data set [7], 0.2 K. For the same compound, in data set [3], the IC50 worked out at 24000 nM.
Compound `C[C@H]1CC(=O)Nc2cc(C(=O)NCCC3CC3)ccc2N1C(=O)N1CCC(NCC(F)(F)F)CC1` returned a logD in data set [1] of 2.2. Moreover, in data set [2], the solubility kinetic came to 312 µg/mL (≈ 631 µM). In data set [3], the IC50 was 1030 nM. For the same compound, in data set [4], the deltaTm stood at 5.63 K.
`C[C@@H]1CC(=O)Nc2cc(C(=O)NCCC3CC3)ccc2N1C(=O)N1CCC(N)CC1` yielded a logD in data set [1] of 1.4. Besides, in [2], the solubility kinetic worked out at 320 µg/mL (≈ 775 µM).
Consider `C[C@H]1CC(=O)Nc2cc(C(=O)NCCC3CC3)ccc2N1C(=O)N1CCC(F)(F)CC1`, for which the logD in data set [1] was determined as 2.1. Also, in data set [2], the solubility kinetic is 231 µg/mL (≈ 531 µM). For the same compound, the IC50 in data set [3] came to 2330 nM. The deltaTm in [4] amounted to 5.6 K.
For `C[C@H]1CC(=O)Nc2cc(C(=O)NCCC3CC3)ccc2N1C(=O)N(C)C1CCNCC1` the same measures were 1.3, 257 µg/mL (≈ 602 µM), 493 nM and 6.1 K.
On to `C[C@@H]1CC(=O)Nc2cc(C(=O)N(C)CCC3CC3)ccc2N1C(=O)N1CC2CC2C1` (some centres not stated), for which the IC50 in data set [3] is above 100000 nM. Besides, the inhibition entry in data set [9] was “inactive”.
On to `CCCCCNC(=O)c1ccc2c(c1)NC(=O)CC(C)N2C(=O)C1CCCC1` (configuration not stated), for which the deltaTm is 0 K in [5], -0.1 K in data set [6] and 0.1 K in [7]. In addition, the IC50 in data set [3] was determined as 27000 nM.
In the case of `CCCCNC(=O)c1ccc2c(c1)NC(=O)CC(C)N2C(=O)c1cccc(F)c1` (configuration not stated), the deltaTm was 0 K in data set [5], 0 K in data set [6] and 0.2 K in data set [7].
Take `C[C@H]1CC(=O)Nc2cc(C(=O)NCCC3CC3)ccc2N1C(=O)N1CC[C@H](N)C1.Cl`: the logD in data set [1] is 1.4. Also, the solubility kinetic in data set [2] came out at 294 µg/mL. In addition, the IC50 in data set [3] worked out at 259 nM. The compound also showed a deltaTm in [4] of 7.56 K.
For `CC1CC(=O)Nc2cc(C(=O)NCCC3CCC3)ccc2N1C(=O)c1ccccc1` (racemic) the same measures were 2.4, 87.5 µg/mL (≈ 216 µM), 1850 nM and 4.77 K.
As to `C[C@H]1CC(=O)Nc2cc(C(=O)NCCC3CC3)ccc2N1C(=O)N1CCN(CC(F)(F)F)CC1`, in [1], the logD was determined as 2.2. Besides, the IC50 in data set [3] amounted to 1510 nM. This compound gave a deltaTm in data set [4] of 5.26 K.
As to `C[C@@H]1CC(=O)Nc2cc(C(=O)NCCC3CC3)ccc2N1C(=O)N1CC2CC2C1` (some centres not stated), in data set [3], the IC50 is 2530 nM. The compound also came in with a deltaTm in [4] of 5.15 K.
Regarding `CCCCNC(=O)c1ccc2c(c1)NC(=O)CC(C)N2C(=O)c1ccccc1F` (configuration not stated), the deltaTm was 0.7 K in data set [5], 2.4 K in [4], 0 K in data set [6] and 0 K in data set [7]. Further, the IC50 in data set [3] was found to be 12000 nM.
With `C[C@H]1CC(=O)Nc2cc(C(=O)NCCC3CC3)ccc2N1C(=O)N1CCC(F)(F)C1`, the logD in data set [1] is 2. In addition, the solubility kinetic in [2] amounted to 294 µg/mL (≈ 700 µM). Besides, the half-maximal inhibitory concentration (IC50) in data set [3] is 763 nM. This compound returned a deltaTm in data set [4] of 6.16 K.
As to `CCCCCNC(=O)c1ccc2c(c1)NC(=O)CC(C)N2C(=O)c1ccc(C)cc1` (configuration not stated), the deltaTm in data set [5], in [6] and in [7] was 0.2 K throughout. In addition, the IC50 in data set [3] stood at 22000 nM.
For `C[C@H]1CC(=O)Nc2cc(C(=O)NCCC3CC3)ccc2N1C(=O)N(C)C1CCN(CC(F)(F)F)CC1`, the logD in [1] worked out at 2.4. Also, the solubility kinetic in data set [2] came to 345 µg/mL (≈ 677 µM). Further, the IC50 in data set [3] stood at 5560 nM. The compound further displayed a deltaTm in data set [4] of 3.34 K.
In turn, `C[C@H]1CC(=O)Nc2cc(C(=O)NCCC3CC3)ccc2N1C(=O)N1CCNCC1` displayed a logD in data set [1] of 1.4. Moreover, in [2], the solubility kinetic was 374 µg/mL (≈ 936 µM). The IC50 in data set [3] turned out to be 252 nM. Moreover, the deltaTm in [4] stood at 7.42 K.
